According to ChEMBL document CHEMBL1158761, “Globosumones A-C, cytotoxic orsellinic acid esters from the Sonoran desert endophytic fungus Chaetomium globosum” (J Nat Prod, 2005):
The source made the active and inactive calls. No cut-off for these calls is given here.

Tests used:
NCI-H460 [1] = assay: Cytotoxicity against human NCI-H460 cells by MTT assay; assay type: functional, cell-based
Outline: (§1)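 Cells were exposed to samples dissolved in DMSO for 72 h in RPMI-1640 medium with 10% fetal bovine serum. Inhibition of proliferation was read by the tetrazolium-based colorimetric MTT viability assay. The panel comprised NCI-H460 lung, MCF-7 breast, SF-268 glioma and MIA Pa Ca-2 pancreatic carcinoma lines, plus normal primary WI-38 fibroblasts.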

[2] = Cytotoxicity against human WI38 cells; assay type: cell-based; conditions: WI-38; outline: as §1
MIA PaCa-2 [3] = assay: Cytotoxicity against human MIAPaCa2 cells; assay type: functional, cell-based; outline: as §1
MCF7 [4] = assay: Cytotoxicity against human MCF7 cells by MTT assay; assay type: functional, cell-based; outline: as §1
SF-268 [5] = assay: Cytotoxicity against human SF268 cells; assay type: functional, cell-based; outline: as §1
MCF7 [6] = assay: Cytotoxicity against human MCF7 cells at 10 ug/mL by MTT assay; assay type: functional, cell-based
NCI-H460 [7] = assay: Cytotoxicity against human NCI-H460 cells at 10 ug/mL by MTT assay; assay type: functional, cell-based
MIA PaCa-2 [8] = assay: Cytotoxicity against human MIAPaCa2 cells at 10 ug/mL; assay type: functional, cell-based
SF-268 [9] = assay: Cytotoxicity against human SF268 cells at 10 ug/mL; assay type: functional, cell-based
[10] = Cytotoxicity against human WI38 cells at 10 ug/mL; assay type: cell-based; conditions: wi-38

SMILES | IC50 (NCI-H460 [1]) | IC50 [2] | IC50 (MIA PaCa-2 [3]) | IC50 (MCF7 [4]) | IC50 (SF-268 [5]) | Activity (MCF7 [6]) | Activity (NCI-H460 [7]) | Activity (MIA PaCa-2 [8]) | Activity (SF-268 [9]) | Activity [10]
COc1cccc2c1C(=O)c1c(O)c3c(c(O)c1C2=O)C[C@@](O)(C(=O)CO)C[C@@H]3O[C@H]1C[C@H](N)[C@H](O)[C@H](C)O1 [DOXORUBICIN] | 0.01 µM | 0.3 µM |  |  |  |  |  |  |  | 
C/C=C/C(=O)COC(=O)c1c(C)cc(O)cc1O [GLOBOSUMONE A] | 6.5 µM | 13 µM | 10.6 µM | 21.3 µM | 8.8 µM |  |  |  |  | 
Cc1cc(O)cc(O)c1C(=O)OCC(=O)C[C@H](C)O [GLOBOSUMONE B] | 24.8 µM | 14.2 µM | 30.2 µM | 21.9 µM | 29.1 µM |  |  |  |  | 
Cc1cc(O)cc(O)c1C(=O)OCC(=O)[C@@H](O)[C@H](C)O [GLOBOSUMONE C] |  |  |  |  |  | inactive | inactive | inactive | inactive | Not Active
Cc1cc(O)cc(O)c1C(=O)O [ORSELLINIC ACID] |  |  |  |  |  | inactive | inactive | inactive | inactive | Not Active
C/C=C/C1OC2=C(C(=O)C[C@H](C)O2)C(=O)[C@@H]1O (some centres not stated) [TRICHODION] |  |  |  |  |  | inactive | inactive | inactive | inactive | Not Active
